Assays:
[1] = tested on: Human immunodeficiency virus 1; assay: Antiviral activity against HIV1 LAI infected in human CEMx174 cells coexpressing GFP preincubated for 1 hr measured after 5 days by fluorimetry; format: functional, organism-based; conditions: Human immunodeficiency virus 1, LAI
In short: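 CEM reporter cells carrying an EGFP cassette driven by the HIV promoter were seeded at 4000 cells/well. They were infected with HIV-1 LAI at MOI 3 and incubated 5 days at 37 °C, 5% CO2. EGFP fluorescence intensity was read on a plate reader. Values are the geometric mean of two determinations, with each value within 25% of the mean.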

[2] = Cytotoxicity against human CEMx174 cells; format: cell-based
In short: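 CC50 is the compound concentration that reduces viability of uninfected cells by 50%. Values are the geometric mean of two determinations, with each value within 25% of the mean.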

| Structure (SMILES) | EC50 [1] [µM] | CC50 [2] [µM] |
| --- | --- | --- |
| CC1=C(C(=O)OCC2CCCCC2)C(c2ccc(O)cc2)NC(=O)N1 (stereo not given) | 0.431 | > 10 |
| O=C1NC(c2ccccc2)=C(C(=O)OCC2CCCCC2)C(c2cccc(O)c2)N1 (stereo not given) | > 10 | > 10 |
| CC1=C(C(=O)O)C(c2cccc(O)c2)NC(=O)N1 (stereo not given) | > 10 | > 10 |
| CC1=C(C(=O)OC2CCCCC2)C(c2cccc(O)c2)NC(=O)N1 (stereo not given) | > 10 | > 10 |
| CC1=C(C(=O)NCC2CCCCC2)C(c2cccc(O)c2)NC(=O)N1 (stereo not given) | > 10 |  |
| CC1=C(C(=O)OCC2CCCCC2)C(c2cccc(O)c2)NC(=O)N1C (stereo not given) | > 10 | > 10 |
| CC1=C(C(=O)OCC2CCCCC2)C(c2cccc(O)c2)N(C)C(=O)N1 (stereo not given) | > 10 | > 10 |
| Cc1nc(=O)[nH]c(-c2cccc(O)c2)c1C(=O)OCC1CCCCC1 | > 10 | > 10 |
| O=C1NC(C2CC2)=C(C(=O)OCC2CCCCC2)C(c2cccc(O)c2)N1 (stereo not given) | > 10 | > 10 |
| O=C1NC(CCl)=C(C(=O)OCC2CCCCC2)C(c2cccc(O)c2)N1 (stereo not given) | 0.359 | > 3 |
| CCC1=C(C(=O)OCC2CCCCC2)C(c2cccc(N)c2)NC(=O)N1 (stereo not given) | 0.159 | > 10 |
| CCC1=C(C(=O)OCC2CCCCC2)C(c2ccc(NC(C)=O)cc2)NC(=O)N1 (stereo not given) | 0.063 | > 10 |
| CCC1=C(C(=O)OCC2CCCCC2)C(c2ccc(C#N)cc2)NC(=O)N1 (stereo not given) | 0.061 | > 10 |
| CCC1=C(C(=O)OCC2CCCCC2)C(c2ccc(C(=O)OC)cc2)NC(=O)N1 (stereo not given) | 0.122 | > 10 |
| CCC1=C(C(=O)OCC2CCCCC2)C(c2ccc(C(=O)O)cc2)NC(=O)N1 (stereo not given) | > 10 | > 10 |
| CCC1=C(C(=O)OCC2CCCCC2)C(c2ccc(Cl)cc2)NC(=O)N1 (stereo not given) | 0.088 | > 10 |
| CCC1=C(C(=O)OCC2CCCCC2)C(c2ccc(F)cc2)NC(=O)N1 (stereo not given) | 0.024 | > 10 |
| CC1=C(C(=O)OCC2CCCCC2)[C@H](c2cccc(O)c2)NC(=O)N1 | 0.233 | > 10 |
| CCC1=C(C(=O)OCC2CCCCC2)[C@H](c2cccc(O)c2)NC(=O)N1 | 0.038 | > 10 |
| CCC1=C(C(=O)OCC2CCCCC2)[C@@H](c2cccc(O)c2)NC(=O)N1 | > 10 | > 10 |
| Cc1ccnc2c1NC(=O)c1cccnc1N2C1CC1 [NEVIRAPINE] | 0.15 | > 10 |

More lines, main results first:

| EC50 [1] [µM] | Structure (SMILES) | CC50 [2] [µM] |
| --- | --- | --- |
| 1.27 | COc1cccc(C2NC(=O)NC(C)=C2C(=O)OCC2CCCCC2)c1 (stereo not given) | > 10 |
| > 10 | CC1=C(C(=O)OCc2ccccc2)C(c2cccc(O)c2)NC(=O)N1 (stereo not given) | > 10 |
| > 10 | CC1=C(C(=O)OCC2CCCCC2)C(c2cccc(O)c2)NC(=S)N1 (stereo not given) | > 10 |
| 0.286 | CCCC1=C(C(=O)OCC2CCCCC2)C(c2cccc(O)c2)NC(=O)N1 (stereo not given) | > 10 |
| > 10 | CC(C)C1=C(C(=O)OCC2CCCCC2)C(c2cccc(O)c2)NC(=O)N1 (stereo not given) |  |
| 2.2 | C#CC1=C(C(=O)OCC2CCCCC2)C(c2cccc(O)c2)NC(=O)N1 (stereo not given) | > 1 |
| > 10 | CCC1=C(C(=O)OCC2CCCCC2)C(c2cccc(O)c2)NC(=S)N1 (stereo not given) | > 10 |
| > 10 | CC1=C(C(=O)OCC2CCCCC2)C(c2ccccc2O)NC(=O)N1 (stereo not given) | > 10 |
| 0.031 | CCC1=C(C(=O)OCC2CCCCC2)C(c2ccc(O)cc2)NC(=O)N1 (stereo not given) | > 10 |
| 0.335 | CCC1=C(C(=O)OCC2CCCCC2)C(c2cccc([N+](=O)[O-])c2)NC(=O)N1 (stereo not given) | > 10 |
| 0.141 | CCC1=C(C(=O)OCC2CCCCC2)C(c2ccc([N+](=O)[O-])cc2)NC(=O)N1 (stereo not given) | > 10 |
| 0.151 | CCC1=C(C(=O)OCC2CCCCC2)C(c2ccc(N)cc2)NC(=O)N1 (stereo not given) | > 10 |
| 0.108 | CCC1=C(C(=O)OCC2CCCCC2)C(c2ccc(NC)cc2)NC(=O)N1 (stereo not given) | > 10 |
| 0.177 | CCC1=C(C(=O)OCC2CCCCC2)C(c2ccc(N(C)C)cc2)NC(=O)N1 (stereo not given) | > 10 |
| > 10 | CC1=C(C(=O)OCC2CCCCC2)[C@@H](c2cccc(O)c2)NC(=O)N1 | > 10 |
| > 10 | CCOC(=O)C1=C(C)NC(=O)NC1c1cccc(O)c1 (stereo not given) |  |
| 0.529 | CC1=C(C(=O)OCC2CCCCC2)C(c2cccc(O)c2)NC(=O)N1 (racemic) | > 10 |
| 0.087 | CCC1=C(C(=O)OCC2CCCCC2)C(c2cccc(O)c2)NC(=O)N1 (racemic) | > 10 |

Reference: ChEMBL document CHEMBL1955853, “Discovery of 3,4-dihydropyrimidin-2(1H)-ones with inhibitory activity against HIV-1 replication” (Bioorg Med Chem Lett, 2012)
